procasp7 counter: counter-screen: procaspase-7 (human) activation | P55210 | recombinant procaspase-7, Ac-DEVD-pNA absorbance 405 nm; D23A/D198A/D206A triple mutant, cannot self-cleave; scale: DMSO 0, 5 µM enzyme 100 | activation, % at 8.5 µM | 330,000 tested, 0.093% active | AID 463210;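 active = percent activation above the screen-wide mean plus 3 SD, cut at about 25% in these data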
Target sequence (P55210 whole entry D23A/D198A/D206A): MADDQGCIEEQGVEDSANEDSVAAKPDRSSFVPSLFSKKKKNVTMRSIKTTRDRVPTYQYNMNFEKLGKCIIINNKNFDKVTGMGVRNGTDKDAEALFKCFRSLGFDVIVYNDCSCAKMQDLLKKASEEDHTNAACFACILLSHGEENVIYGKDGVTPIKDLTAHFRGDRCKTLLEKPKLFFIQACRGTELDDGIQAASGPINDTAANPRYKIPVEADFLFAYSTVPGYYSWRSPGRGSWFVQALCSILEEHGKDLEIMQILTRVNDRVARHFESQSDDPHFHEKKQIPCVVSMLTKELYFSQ
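Assay system – Uncleavable procaspase-7 mutant enzyme · Quantity – 2 µM procaspase-7 mutant as dispensed · Times – 1 h preincubation, 2 h reaction · Dosing – single nominal 8.5 µM compound dose, 0.8% DMSO final · Buffer or medium – Zinc-free 50 mM HEPES buffer, pH 7.4, with NaCl and Triton X-100 · Detection – Epi-absorbance of released pNA at 405 nm, two timepoints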
UBC13 inh: inhibitors of human UBC13 polyubiquitin chain formation | TR-FRET | AID 485273 | 330,000 tested, 0.47% active | inhibition, % at 20 µM; in the data active = inhibition above about 45%, passing the limit was not always enough
Target sequence (P61088 whole entry, looked up): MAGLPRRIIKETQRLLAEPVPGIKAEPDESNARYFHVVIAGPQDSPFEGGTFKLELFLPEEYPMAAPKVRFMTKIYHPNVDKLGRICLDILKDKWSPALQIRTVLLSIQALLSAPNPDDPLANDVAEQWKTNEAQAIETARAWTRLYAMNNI
PHOSPHO1 inh: blocks human PHOSPHO1 phosphatase activity; recombinant PHOSPHO1, absorbance phosphatase assay; inhibition, % at 13.3 µM; 290,000 tested, 1.1% active; AID 1565; in the data active = inhibition above about 60%
IDE cell activ: activators of human insulin-degrading enzyme in cells; P14735; activation, % at 5.96 µM; AID 493087; 340,000 tested, 0.073% active; HEK cells, FAbeta-B cleavage, fluorescence polarization; 0% vehicle, 100% cell-free pure enzyme wells;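 active = activation above the mean of all tested compounds plus 3 SD, set per screening campaign, cut at about 17% in these data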
procasp3 activ: activates human procaspase-3; recombinant procaspase-3 D3A, Ac-DEVD-pNA absorbance 405 nm; activation, % at 8.5 µM; 330,000 tested, 0.11% active;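 active = activation above the mean of all tested compounds plus 3 SD, cut at about 21% in these data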
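Technique: 405 nm absorbance of p-nitroaniline, reads at 0 and 120 min; Test system: Procaspase-3 D3A mutant; Incubation: 1 h enzyme-compound preincubation, then 2 h substrate reaction, 25 °C; Repeats: singlicate, each compound tested once; Benchmarks: low control DMSO wells, high control DMSO plus 5 µM PC-3 D3A.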
IDE inh: inhibits human insulin-degrading enzyme in HEK cells | AID 434962 | 320,000 tested, 0.41% active | P14735 | inhibition, % at 5.59 µM | FAbetaB cleavage, fluorescence polarization;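 active = percent inhibition above the average of all tested compounds plus 3 SD, set per screening campaign, cut at about 16% in these data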;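 also: IDE supplied by intact live HEK cells; FP after avidin binding of uncleaved biotin substrate so inhibition keeps polarization high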
Large screens that a line does not name were inactive. The list is not random: actives were taken first. Their share in the collection is about 1.9%.

CCCn1c(SCc2nc3sc(C)c(C)c3c(=O)[nH]2)nc2ccccc2c1=O	PHOSPHO1 inh 69
CC(=O)N1CCC(=O)Nc2ccc([N+](=O)[O-])cc21	IDE cell activ 20
Cc1ccc(O)c(CNc2nc3ccccc3n2C(C)C)c1	none (no result: PHOSPHO1 inh)
O=C(/C=C/c1ccccc1Cl)Nc1ccncc1	none
O=C(CSc1ncc(-c2ccc(F)cc2)[nH]1)NCc1ccco1	PHOSPHO1 inh 74.0
O=C(CSCc1nc2scc(-c3cccs3)c2c(=O)[nH]1)Nc1ccccn1	none
Cc1cc(C)nc(NN=C2CCCC2)n1	none
CCCC[n+]1ccn(-c2nc3ccccc3nc2[N-]S(=O)(=O)c2cccs2)c1	PHOSPHO1 inh 77
CC1(c2ccccc2)NC(=S)N2C1NC(=S)N2c1ccccc1 (stereo unspecified)	PHOSPHO1 inh 61
COC(=O)c1cc(Br)c(N)cc1OC	PHOSPHO1 inh 61
CCc1cc(C(=O)N2CCN(C(=O)c3ccccc3)CC2)sc1C	none (no result: procasp7 counter, PHOSPHO1 inh, procasp3 activ, IDE inh)
O=C(NNC(=S)Nc1ccc(F)cc1)c1ccccc1OC(F)F	PHOSPHO1 inh 88
COc1ccc(C(C)=O)cc1CSc1ccc(S(=O)(=O)N2CCCCC2)cn1	none (no result: PHOSPHO1 inh)
CCCCCC(=O)Nc1nc(C)c(-c2csc(Nc3cc(Cl)ccc3OC)n2)s1	PHOSPHO1 inh 89
CCn1c(SCC(=O)c2[nH]c(C)c(C(C)=O)c2C)nnc1-c1ccccc1	PHOSPHO1 inh 75
c1ccc(-c2cc3c(ccc4nonc43)nn2)cc1	none
COc1ccccc1C(=O)NC(=O)COC(=O)CNC(=O)c1ccc(Cl)c([N+](=O)[O-])c1	none (no result: PHOSPHO1 inh)
CN(CC(=O)Nc1n[nH]c(=S)s1)S(=O)(=O)c1cccc2cccnc12	PHOSPHO1 inh 60.4
O=C(CN1C(=O)NC2(CCSC2)C1=O)N1CCN(c2ccc(F)cc2)CC1 (stereo unspecified)	PHOSPHO1 inh 99
S=c1[nH]ncn1/N=C/c1ccccn1	PHOSPHO1 inh 98
Cc1c(Cl)cccc1NC(=O)CS(=O)(=O)c1ccccc1	none
OCc1cn(-c2ccccc2)nc1-c1ccc(-c2nn(-c3ccccc3)cc2CO)cc1	none
CC(=O)NNS(=O)(=O)c1ccc(-c2cc(C(F)(F)F)n(C)n2)s1	none
CCOc1ccc(N(CC(=O)Nc2cc(OC)cc(OC)c2)S(=O)(=O)c2c(C)[nH]c(=O)[nH]c2=O)cc1	none
Cc1c(Cl)c(-c2n[nH]c(=S)n2-c2ccc(F)cc2)nn1C	PHOSPHO1 inh 101
CCN(Cc1ccccc1)c1ccc(/C=N/N=C(N)N)cc1	none
CCn1c(=O)c2cc(C(=O)NCCC(C)C)sc2c2ccccc21	none
CN(c1ccccc1)S(=O)(=O)c1nnc(NC(=O)C2CCCCC2)s1	PHOSPHO1 inh 70
Cc1ccc(S(=O)(=O)NCC(=O)OCc2nnc(-c3ccccc3)o2)cc1	PHOSPHO1 inh 65
O=C(Nc1cccc(Cl)c1)c1ccccc1NC(=O)C1CCCCC1C(=O)O (stereo unspecified)	none (no result: procasp7 counter, procasp3 activ, IDE inh)
COc1ccc(OC)c(-n2c(-c3cnccn3)n[nH]c2=S)c1	PHOSPHO1 inh 84
O=C(NCc1ccc(Cl)cc1Cl)C1CC(=O)N(Cc2ccccc2)C1 (stereo unspecified)	none
CCn1c2ccccc2c2cc(NC(=O)CSc3nnc(-c4ccccc4OC)n3N)ccc21	PHOSPHO1 inh 78
CC(C)(C)NC(=O)CSc1nc2ccccc2n1-c1ccccc1	PHOSPHO1 inh 62
COc1cc(-c2nnc(-c3cc(-c4ccccc4)nc4ccccc34)o2)cc(OC)c1OC	none (no result: procasp7 counter, UBC13 inh, PHOSPHO1 inh, procasp3 activ, IDE inh)
CN(C)CCNC(=O)C(=O)NCC1CCCN1S(=O)(=O)c1cccs1 (stereo unspecified)	none (no result: PHOSPHO1 inh)
CCC(=O)Nc1nc(C)c(-c2csc(Nc3cccc(C(=O)O)c3)n2)s1	none
C=CCC1(CC=C)CCCN1C(=O)c1cc(COc2cccc(C(F)(F)F)c2)on1	PHOSPHO1 inh 61 (no result: procasp7 counter, procasp3 activ, IDE inh)
Cc1cc(C)n(-c2ccc(Cl)c(C(=O)Nc3ccc(-c4nnc5n4CCCCC5)cc3)n2)n1	PHOSPHO1 inh 62
CCOC(=O)C1=NN(c2ccc(OC)cc2)C2C(=O)N(c3ccccc3OC)C(=O)C12 (stereo unspecified)	none
COc1cccc(-n2sc3c(c2=S)-c2cc(OC)ccc2NC3(C)C)c1	PHOSPHO1 inh 88
Cc1cc(C(=O)CSc2nnc(Nc3ccccc3F)s2)c(C)n1CC1CCCO1 (stereo unspecified)	PHOSPHO1 inh 94 (no result: procasp7 counter, UBC13 inh, procasp3 activ, IDE inh)
CCC(C)Sc1cccc(-c2nc3cc(C)ccn3c2NCc2ccccc2)c1 (stereo unspecified)	none (no result: PHOSPHO1 inh)
Cc1c(C(=O)NCCNc2ncc(C(F)(F)F)cc2Cl)cccc1[N+](=O)[O-]	none
N#CCCN(C(=O)COC(=O)c1cc(=O)c2ccccc2o1)c1ccccc1	none (no result: PHOSPHO1 inh)
CC(=O)N1CCN(C(=S)c2ccc(-c3ccc(Cl)cc3)o2)CC1	PHOSPHO1 inh 74
COc1ccc(S(=O)(=O)N2CCC(C(=O)NC3CC(C)(C)NC(C)(C)C3)CC2)cc1	PHOSPHO1 inh 70
CCOC(=O)CSc1nnc(CCCCCN2C(=O)c3cccc4cccc(c34)C2=O)o1	none
COc1ccc(-n2c(SCC(=O)C(C)(C)C)nc3c(sc(=S)n3-c3ccccc3)c2=O)c(OC)c1	none
COc1ccc(-c2ccc(SCC(=O)NC3CCCCC3)nn2)cc1OC	none
COc1ccc(-c2nnc(SCc3ccc(C(=O)O)cc3)n2C)cc1OC	none
CCN(CC)c1ccc(C(=O)O)cc1	none
CCc1ccc(NC(=O)CN2CCN(c3ccc(OC)cc3)CC2)cc1	none (no result: procasp7 counter, UBC13 inh, PHOSPHO1 inh, procasp3 activ, IDE inh)
COc1ccccc1Nc1nc(-c2sc(NC(=O)c3cccc(Cl)c3)nc2C)cs1	none (no result: IDE cell activ)
CCOC(=O)c1cc(C#N)c(SCC(=O)c2cc(C#N)c(SC)nc2C)[nH]c1=O	PHOSPHO1 inh 98
COc1ccc(CNC(=O)CN(c2cc(C)cc(C)c2)S(=O)(=O)c2c(C)[nH]c(=O)[nH]c2=O)cc1	PHOSPHO1 inh 64
CCCCn1c(SCC(=O)NC(C)CC)nc2ccc(N3CCOCC3)cc2c1=O (stereo unspecified)	PHOSPHO1 inh 60
CCc1nnc(NS(=O)(=O)c2ccc(NC(=O)c3ccccc3OC)cc2)s1	none
CCn1c2ccccc2c2cc(NC(=O)CSc3nnc(-c4ccc(OC)c(OC)c4)n3N)ccc21	none
Nc1c(C(=O)NCc2ccco2)c2nc3ccccc3nc2n1CCc1ccc(F)cc1	none
CCN(CC)c1ccc(NC(=O)Nc2cccc(C(C)=O)c2)cc1	PHOSPHO1 inh 74
Cc1cc(OC(C)C(=O)NCC(O)c2ccccc2)c2c(C)cc(=O)oc2c1 (stereo unspecified)	none
COc1ccc(NC(=O)CSc2nc(N)c(C(=O)Nc3ccc(N(C)C)cc3)s2)cc1	PHOSPHO1 inh 66
COc1ccc(/C=N/N=C/c2ccc(OC)c(OC)c2)cc1OC	none
COc1ccc(OCCn2cc(/C=C(\C#N)C(=O)NCc3ccco3)c3ccccc32)cc1	none

Assay outcomes (PubChem)
